In ChEMBL document CHEMBL1127633, “Cyclic beta-casomorphin analogues with mixed mu agonist/delta antagonist properties: synthesis, pharmacological characterization, and conformational aspects” (J Med Chem, 1994) one finds IC50 and Ki data, which are given here for nine compounds.

Assay [1] is filed under the species Cavia porcellus. The assay is described as follows: In vitro inhibition of electrically evoked contractions of the guinea pig ileum (GPI). In kind it is functional. The method, boiled down:
(§1)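 Electrically evoked contractions of isolated tissue preparations. Each preparation had its own log dose-response curve with [Leu5]enkephalin as standard. Test IC50 values were normalized to that standard. Mean of three to six determinations ± SEM. Partial agonists are reported as % maximal inhibition of contraction at high concentrations.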

The species named for assay [2] is Mus musculus. Put plainly: In vitro inhibition of electrically evoked contractions of the mouse vas deferens (MVD). The class given is functional. In outline: as §1
In assay [3] the target is Mu-type opioid receptor (Rattus norvegicus, UniProt P33535). The assay is described as follows: Binding affinity for mu opioid receptors by displacement of [3H]-DAMGO from rat brain membrane binding site. For orientation: Loss of bound radioactivity is the signal in a displacement assay; it reports binding, not function.
Assay [4] addresses Delta-type opioid receptor (Rattus norvegicus, UniProt P33533). Put plainly: Binding affinity for delta opioid receptors was determined by displacement of [3H]DSLET from rat brain membrane binding site. The method, boiled down:
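Rat brain membranes incubated 2 h at 0 °C with 0.78 nM [3H]DSLET. IC50 read from dose-displacement curves. […] Mean of three to six determinations ± SEM.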

Residues, ends and D or L forms follow the SMILES beside them.

For orientation: IC50 means the concentration needed to halve the response being measured. Usually Ki stands for a measure of affinity in units of concentration, obtained from inhibition or displacement.

Chain of Delta-type opioid receptor (P33533 whole entry): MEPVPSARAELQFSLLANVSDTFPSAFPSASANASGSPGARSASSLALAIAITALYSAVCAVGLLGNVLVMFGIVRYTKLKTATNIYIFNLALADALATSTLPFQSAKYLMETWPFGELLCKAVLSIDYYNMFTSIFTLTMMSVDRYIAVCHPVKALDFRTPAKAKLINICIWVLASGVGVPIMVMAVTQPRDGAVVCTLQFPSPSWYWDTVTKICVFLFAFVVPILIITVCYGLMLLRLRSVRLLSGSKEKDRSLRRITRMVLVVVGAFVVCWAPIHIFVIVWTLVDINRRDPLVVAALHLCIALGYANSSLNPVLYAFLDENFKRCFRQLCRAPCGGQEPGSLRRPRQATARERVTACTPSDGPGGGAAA
Chain of Mu-type opioid receptor (P33535 whole entry): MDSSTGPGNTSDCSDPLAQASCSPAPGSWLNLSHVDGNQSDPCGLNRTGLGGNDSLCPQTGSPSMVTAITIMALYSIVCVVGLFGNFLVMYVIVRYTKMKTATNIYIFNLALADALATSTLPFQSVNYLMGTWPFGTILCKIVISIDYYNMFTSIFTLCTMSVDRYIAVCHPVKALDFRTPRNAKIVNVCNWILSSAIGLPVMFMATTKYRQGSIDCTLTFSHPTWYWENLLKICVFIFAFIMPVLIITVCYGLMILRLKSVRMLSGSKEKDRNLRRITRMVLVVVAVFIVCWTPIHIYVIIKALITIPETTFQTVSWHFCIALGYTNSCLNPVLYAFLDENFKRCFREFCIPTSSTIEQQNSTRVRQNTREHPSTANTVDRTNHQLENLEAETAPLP

In the case of `N[C@@H](Cc1ccc(O)cc1)C(=O)NC1CCCNC(=O)CNC(=O)[C@@H]2CCCN2C(=O)[C@H](Cc2ccccc2)NC1=O` (single isomer, unassigned), the IC50 in assay [1] was 13.4 nM; in assay [2] it was 69.9 nM. In addition, the Ki turned out to be 3.99 nM in assay [3] and 1280 nM in assay [4].
In the case of `NC(=O)[C@H](Cc1ccccc1)NC(=O)[C@H](Cc1ccccc1)NC(=O)[C@@H]1Cc2ccccc2CN1C(=O)[C@@H](N)Cc1ccc(O)cc1` (HELM PEPTIDE1{Y.[Tic].F.F.[am]}$$$$V2.0), the half-maximal inhibitory concentration (IC50) in assay [1] came out at 1700 nM.
For `N[C@@H](Cc1ccc(O)cc1)C(=O)N[C@@H]1CCCNC(=O)CNC(=O)[C@H]2CCCN2C(=O)[C@H](Cc2c[nH]c3ccccc23)NC1=O`, the figures for the IC50 in assay [1] and in assay [2] were 27.5 nM and 16.1 nM, respectively. In addition, the values for the Ki in assay [3] and in assay [4] were 2.09 nM and 10.3 nM, respectively.
Taken in the same sequence, the figures for `N[C@@H](Cc1ccc(O)cc1)C(=O)N[C@@H]1CCNC(=O)CNC(=O)[C@H]2CCCN2C(=O)[C@H](Cc2ccc3ccccc3c2)NC1=O` were 353 nM, 1000 nM, 6.41 nM and 70.8 nM.
Taken in the same sequence, the figures for `N[C@@H](Cc1ccc(O)cc1)C(=O)NC1CCCNC(=O)CNC(=O)[C@@H]2CCCN2C(=O)[C@H](Cc2ccc3ccccc3c2)NC1=O` (single isomer, unassigned) were 1220 nM, 10000 nM, 81.3 nM and 2140 nM.
Consider `N[C@@H](Cc1ccc(O)cc1)C(=O)N[C@@H]1CCCNC(=O)CNC(=O)[C@H]2CCCN2C(=O)[C@H](Cc2ccccc2)NC1=O`, for which the IC50 in assay [1] amounted to 2.14 nM; in assay [2], 4.98 nM. Moreover, the Ki in assay [3] came out at 0.881 nM; in assay [4] it was 13.2 nM.
As to `N[C@@H](Cc1ccc(O)cc1)C(=O)N[C@@H]1CCCNC(=O)[C@H]2CCCN2C(=O)[C@H](Cc2ccc3ccccc3c2)NC1=O`, the figures for the IC50 in assay [1] and in assay [2] were 11.8 nM and 32.2 nM, respectively. Also, the Ki stood at 2.74 nM in assay [3] and 28.3 nM in assay [4].
In assay [1], `N[C@@H](Cc1ccc(O)cc1)C(=O)N[C@@H]1CCCNC(=O)CNC(=O)[C@H]2CCCN2C(=O)[C@H](Cc2ccc3ccccc3c2)NC1=O` gave an IC50 of 384 nM.
In the case of `N[C@@H](Cc1ccc(O)cc1)C(=O)N[C@@H]1CCCNC(=O)CNC(=O)[C@H]2CCCN2C(=O)[C@H](Cc2cccc3ccccc23)NC1=O`, the IC50 worked out at 14.9 nM in assay [1] and 29.9 nM in assay [2]. Besides, the Ki in assay [3] turned out to be 3.42 nM; in assay [4], 23.6 nM.
